# Unmarked numbers belong to inactive results. Calls of active or inactive are those of the source.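 How the source made its calls: active means inhibition above 10%; inactive means the rest.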
# Biological target: Hexokinase-4 (Homo sapiens) (UniProt P35557)
# Test: human glucokinase inhibition, counter-screen for TbHK1 inhibitor project, biochemical, recombinant hGlck (AID 492951)
# Conditions: G6PDH-coupled NADH absorbance 340 nm, at 10 µM; active compounds read high
# How it was run: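 Material: Recombinant human glucokinase, G6PDH-coupled | Medium: TEA buffer pH 7.9 with 3.3 mM MgCl2, 0.75 mM NAD+ | Also added: 20 mM glucose as reaction starter, plus 1 mM ATP | Compound dosing: One dose, 10 µM final | Schedule: 10 min preincubation at room temperature | Measured by: A340 of NADH | Repeats: Three replicates per compound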
# Hexokinase-4 (Homo sapiens), sequence (P35557 whole entry, looked up): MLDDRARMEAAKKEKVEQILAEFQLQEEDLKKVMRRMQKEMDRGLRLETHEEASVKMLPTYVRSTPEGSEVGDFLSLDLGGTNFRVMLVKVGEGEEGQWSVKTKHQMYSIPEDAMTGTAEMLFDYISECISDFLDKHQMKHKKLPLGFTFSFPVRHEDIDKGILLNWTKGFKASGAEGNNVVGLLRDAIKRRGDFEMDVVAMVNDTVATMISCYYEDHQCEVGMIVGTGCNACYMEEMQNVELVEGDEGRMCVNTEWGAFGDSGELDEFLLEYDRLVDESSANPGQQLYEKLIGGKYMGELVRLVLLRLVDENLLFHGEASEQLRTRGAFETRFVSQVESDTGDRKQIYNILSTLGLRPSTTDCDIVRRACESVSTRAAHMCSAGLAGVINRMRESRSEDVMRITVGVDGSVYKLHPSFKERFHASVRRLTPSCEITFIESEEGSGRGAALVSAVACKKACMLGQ
SMILES,outcome,inhibition
Cc1ccccc1-n1sc2cc(F)ccc2c1=O,inactive,
COc1cccc(CC(=O)Nc2cc(Cl)ccc2C(=O)O)c1,inactive,
CC(C)(C)c1ccc(C(=O)Nc2cc(Cl)c(Br)cc2C(=O)O)cc1,,11.9% (active)
COc1ccc(NC(=O)c2ccccc2C(=O)O)cc1,,0.9%
N#Cc1ccc(Oc2ccc3c(c2)B(O)OC3)cc1,inactive,
O=c1s[nH]c2ccccc12,,48.8% (active)
COC(=O)c1ccc(Cl)cc1NS(=O)(=O)c1ccc(OC)cc1,inactive,
Cc1ccccc1N1Cc2ccccc2C1=O,inactive,
COc1ccc(NC(=O)Nc2ccccc2C(=O)O)cc1,,5.1%
O=c1c2ccccc2sn1-c1cccc(Cl)c1,,34.9% (active)
O=c1c2cccnc2sn1-c1ccccc1,,91.5% (active)
COc1ccc(Nc2cc(Cl)ccc2C(=O)O)cc1,inactive,
CN(Cc1ccccc1)C(=O)Cn1sc2ccccc2c1=O,,30.6% (active)
COc1ccc(C(=O)Nc2ccccc2C(=O)O)cc1Cl,,11.9% (active)
O=C(Nc1cc(Cl)ccc1C(=O)O)c1ccc(-c2cccs2)cc1,,30.3% (active)
CCCCCC(=O)Nc1cc(Cl)ccc1C(=O)O,inactive,
O=C(Cn1sc2ccccc2c1=O)Nc1ccc(Br)cc1,,33.8% (active)
CCc1ccc(C(=O)Nc2cc(Cl)ccc2C(=O)O)cc1,inactive,
O=C(Cn1sc2ccccc2c1=O)Nc1ccccc1,,7.03%
O=C(Cn1sc2ccccc2c1=O)Nc1ccc(I)cc1,,36.2% (active)
COc1ccc2c(c1)CN(c1cc(Cl)ccc1C(=O)O)C2=O,inactive,

# From PubChem BioAssay AID492951 (Molecular Libraries Program, Specialized Chemistry Center, …, 2010)
